Rows were chosen to be rich in hits. Some 1.7% of all compounds tested hit in one or more screens of this group.
IDE cell activ = IDE (human) activation, cell-based; P14735; HEK cells, FAbeta-B cleavage, fluorescence polarization; 0% vehicle, 100% cell-free pure enzyme wells; activation, % at 5.96 µM; 0.073% of 340,000 active;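 active = activation above the mean of all tested compounds plus 3 SD, set per screening campaign, cut at about 17% in these data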
Rpn11 inh = inhibitors of human proteasome Rpn11 | O00487 | human 26S proteasome, Ub4-pepOG fluorescence polarization; 20S core pre-blocked with epoxomicin | calls only at 20 µM | 0.59% of 360,000 active | AID 588493;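 active = inhibition at 20 µM, scaled to each plate's controls, above about 33%, limit read from the data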
Target sequence (O00487 whole entry, looked up): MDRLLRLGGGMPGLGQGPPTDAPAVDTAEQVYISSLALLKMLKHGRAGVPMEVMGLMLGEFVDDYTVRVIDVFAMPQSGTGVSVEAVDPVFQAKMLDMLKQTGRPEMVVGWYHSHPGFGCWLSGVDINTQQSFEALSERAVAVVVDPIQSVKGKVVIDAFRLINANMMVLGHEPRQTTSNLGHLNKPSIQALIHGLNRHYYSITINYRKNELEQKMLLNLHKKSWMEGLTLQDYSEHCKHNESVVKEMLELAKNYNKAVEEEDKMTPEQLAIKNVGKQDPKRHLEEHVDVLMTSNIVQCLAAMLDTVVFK
IDE cell inh = inhibits human insulin-degrading enzyme in HEK cells; P14735; FAbetaB cleavage, fluorescence polarization; 0.41% of 320,000 active; inhibition, % at 5.59 µM;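 active = percent inhibition above the average of all tested compounds plus 3 SD, set per screening campaign, cut at about 16% in these data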;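 note: IDE supplied by intact live HEK cells; FP after avidin binding of uncleaved biotin substrate so inhibition keeps polarization high; 0% = DMSO wells and 100% = 60 µM reference IDE inhibitor Ii1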
CSN inh = CSN deneddylation inhibition; Q92905; Purified CSN, SCF-Nedd8-OG deneddylation, fluorescence polarization; inhibition, % at 12.5 µM; 0.38% of 360,000 active;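 active = pattern-corrected inhibition above about 35%, with an unprinted fluorescence ratio check between 0.5 and 1.5, limit read from the data, passing the limit was not always enough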;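 note: 0% = enzyme with substrate and 100% = substrate without enzyme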
Target sequence (Q92905 whole entry, looked up, one chain of several): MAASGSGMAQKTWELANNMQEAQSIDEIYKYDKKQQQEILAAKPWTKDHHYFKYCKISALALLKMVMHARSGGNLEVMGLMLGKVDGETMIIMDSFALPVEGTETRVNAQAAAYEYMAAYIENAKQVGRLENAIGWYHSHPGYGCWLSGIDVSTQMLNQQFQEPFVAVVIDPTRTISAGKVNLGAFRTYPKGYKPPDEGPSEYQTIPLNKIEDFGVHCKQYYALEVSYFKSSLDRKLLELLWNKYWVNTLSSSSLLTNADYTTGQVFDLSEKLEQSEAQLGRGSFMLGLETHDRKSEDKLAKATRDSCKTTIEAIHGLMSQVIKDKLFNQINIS
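Schedule: reaction 90 min, room temperature / Assay system: HEK293T-derived human Csn5 enzyme / Input: Csn5 at 0.24 nM final / Measure: inhibition of Csn5 cleavage, % / Control set: substrate-only high control, full reaction low control / Technique: fluorescence polarization of the substrate / Buffer or medium: Tris/NaCl/DTT buffer, pH 7.5 / Reagent: SCFSkp2-Nedd8OG substrate at 10 nM final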
HNF4A DNA FP = change in binding of human HNF4 alpha to DNA | HNF4a-FITC DNA binding, fluorescence polarization, 1 h | 0.3% of 360,000 active | AID 1224865 | activity change, % at 10 µM; in the data active = activity change above about 30%, passing the limit was not always enough
TPT1 inh = blocks Candida albicans tRNA 2'-phosphotransferase. 0.81% of 300,000 active. inhibition, % at 5 µM. recombinant caTPT1, FP RNA substrate dephosphorylation. AID 1962;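 active = inhibition above the mean of all tested compounds plus 3 SD, set per screening campaign, cut at about 24% in these data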;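 note: plate controls were DMSO alone for no effect and ferristatin control at 100 nM for full effect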
TPT1 inh confirm = confirmation of Candida albicans TPT1 inhibitors; shares compounds with TPT1 inh; recombinant caTPT1, fluorescence polarization, RNase T1 coupled; inhibition, % at 5 µM; 74% of 2,400 active; AID 2149;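 active = inhibition above the primary screen limit, the mean inhibition of all tested compounds plus 3 SD, cut at about 25% in these data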
RNase T1 inh = blocks Aspergillus oryzae RNase T1, a TPT1 counter-screen. shares compounds with TPT1 inh. RNase T1 cleavage, fluorescence polarization, 1536-well. 83% of 2,400 active. inhibition, % at 5 µM;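 active = inhibition above the solvent-only control well mean plus 3 SD, limit set per screening run, cut at about 23% in these data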;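 note: plate controls were DMSO wells with enzyme for no effect and wells without RNase T1 for full effect; inhibitors block cleavage so intact labeled substrate keeps polarization high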
Target sequence (P00651 whole entry, looked up): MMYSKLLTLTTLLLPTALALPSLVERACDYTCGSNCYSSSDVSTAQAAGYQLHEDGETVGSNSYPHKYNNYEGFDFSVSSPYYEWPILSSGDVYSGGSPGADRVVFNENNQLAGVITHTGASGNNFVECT
IDE inh confirm = confirmation of human insulin-degrading enzyme inhibitors in cells; shares compounds with IDE cell inh; HEK cells, FAbetaB cleavage, fluorescence polarization; inhibition, % at 5.59 µM; 51% of 1,200 active; AID 435028;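 active = mean inhibition across triplicate wells above the cutoff set by the earlier primary insulin-degrading enzyme screen, cut at about 16% in these data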;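 note: 0% = DMSO wells and 100% = 60 µM reference IDE inhibitor Ii1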
HEK cytotox = kills HEK cells in IDE inhibitor counter-screen; AID 449730; HEK293 cytotoxicity, ATP luminescence; shares compounds with IDE cell inh; 28% of 1,200 active; inhibition, % at 5.59 µM; in the data active = inhibition above about 22%;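 note: 0% = vehicle wells and 100% = reference cytotoxic drug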
Rpn11 inh conf = Rpn11 inhibition confirmation, single concentration | inhibition, % at 20 µM | purified human 26S proteasome, Ub4-pepOG fluorescence polarization; proteasome pretreated with epoxomicin | shares compounds with Rpn11 inh | 29% of 1,900 active
MMP-2 counter-1 = counter-screen for RPN11 inhibitors: inhibition of human MMP-2 | shares compounds with Rpn11 inh | inhibition, % at 20 µM | 4% of 1,900 active | recombinant MMP-2, FRET peptide cleavage fluorescence | AID 602330;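 note: human MMP-2 activated beforehand with APMA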
Thrombin FP = counter-screen for RPN11 inhibitors: inhibition of bovine thrombin; AID 602333; 13% of 1,900 active; bovine thrombin cleavage of Ub4-pepOG, fluorescence polarization; shares compounds with Rpn11 inh; inhibition, % at 20 µM;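 active = mean inhibition at least 40% at 20 µM, or signal 3 deviations below plate average, so some actives read negative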;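 note: plate controls were thrombin with DMSO for no effect and buffer wells lacking thrombin for full effect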
CSN deneddyl val = Csn5 (human) deneddylation inhibition, single-concentration validation; AID 720654; shares compounds with CSN inh; 62% of 540 active; Csn5 deneddylation of SCF-Nedd8OG, fluorescence polarization, 90 min; inhibition, % at 16.6 µM; in the data active = inhibition above about 50%;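 note: 0% = DMSO with enzyme and 100% = no enzyme wells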
MMP-2 counter-2 = blocks human MMP-2 in a CSN deneddylation counter-screen; shares compounds with CSN inh; recombinant MMP-2, FRET substrate fluorescence, 60 min; inhibition, % at 16.6 µM; 33% of 540 active; AID 720655;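 active = corrected plate-normalized z-score of 5 or more, or -5 or less, or inhibition of 15% or more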;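 note: plate controls were DMSO wells with enzyme for no effect and buffer wells lacking MMP-2 for full effect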
Thrombin counter = thrombin (bovine) inhibition, counter-screen for CSN hits; shares compounds with CSN inh; bovine thrombin cleavage of Ub4-pepOG, fluorescence polarization; inhibition, % at 16.6 µM; 49% of 540 active;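 active = inhibition at or above a set limit, with a fluorescence interference ratio between 0.5 and a set maximum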
The depositor's hits bear a star; i = inactive; x = no result shown; + = active, no number. Cut-off read from the data, not from the text of the source, unless noted: active = inhibition above about 40%; inactive = the rest.

SMILES	IDE cell activ	Rpn11 inh	IDE cell inh	CSN inh	HNF4A DNA FP	TPT1 inh	TPT1 inh confirm	RNase T1 inh	Rpn11 inh conf	MMP-2 counter-1	Thrombin FP	CSN deneddyl val	MMP-2 counter-2	Thrombin counter	others
O=C(Cc1c(C(=O)O)[nH]c2ccccc12)NC1CCCC1	-3.1	i	-3.0	-3.3	-2.3	-4.4	x	x	x	x	x	x	x	x
CCC1C/C(=C\c2cc(OC)c(OC)cc2OC)C(=O)/C(=C/c2cc(OC)c(OC)cc2OC)C1 (configuration not stated)	-6.5	+	7.6	35.3*	71.0*	64.0*	88.4*	97.4*	x	x	x	64.0*	-10.3	47.7*
C/C(=N\Nc1nc(-c2cc(C)ccc2C)cs1)c1cc2ccccc2oc1=O	3.4	i	1.9	-9.1	3.8	3.0	x	x	x	x	x	x	x	x
c1ccc(C2=NNC(c3ccccn3)=NN2)nc1	3.7	i	0.1	0.9	2.3	-0.5	x	x	x	x	x	x	x	x
Cc1ccc(-c2ccc(CN3C(C)C(=O)N(Cc4cn(Cc5ccco5)nn4)CCS3(=O)=O)cc2)cc1 (configuration not stated)	x	i	x	1.2	-1.8	x	x	x	x	x	x	x	x	x
CCNc1ccc(Br)cc(C(=O)/C=C/c2ccc3c(c2)OCO3)c1=O	2.6	+	-1.6	47.4*	-11.3	31.4*	25.6*	47.5*	20.3	8.8	1.3	70.8*	-2.6	24.1*
NS(=O)(=O)c1cc(C(=O)NC2CCSc3ccccc32)ccc1Cl (configuration not stated)	-0.1	+	0.6	64.3*	-76.6	53.7*	67.2*	3.3	97.8*	21.7	60.5*	20.8	13.4	49.3*
Cc1nnc(-c2ccccc2)c(=O)n1/N=C/c1c(O)ccc2ccccc12	-59.4	x	53.5*	50.1*	18.6	158.8*	78.9*	84.4*	x	x	x	109.2*	-4.0	30.0*	IDE inh confirm=39.8*;HEK cytotox=57.4*
O=C1/C(=C/C=C/c2ccco2)SC(=S)N1c1ccc(O)cc1	-1.3	+	1.0	57.2*	-2.9	27.6*	49.7*	56.5*	x	x	x	63.8*	31.2*	42.2*
COc1ccccc1C(=O)COC(=O)CNC(=O)c1ccc(Br)o1	4.6	i	2.5	-7.5	2.8	-1.6	x	x	x	x	x	x	x	x
N#C/C(=C/c1ccc(N2CCCCC2)o1)C(=O)Nc1ccc2ccccc2c1	-131.1	x	x	-78.2	-83.7	x	x	x	x	x	x	x	x	x
COc1ccc(C(=O)Nc2c(-c3ccccc3)nc3ccccn23)c(OC)c1	-4.2	i	4.2	-3.0	-2.6	1.5	x	x	x	x	x	x	x	x
CCOC(=O)C1=C(O)CSC1=Nc1ccc(Cl)cc1	2.1	i	3.0	1.0	1.7	-2.0	x	x	x	x	x	x	x	x
CC(Sc1nc2cc([N+](=O)[O-])ccc2n1-c1cccc(C(F)(F)F)c1)C(=O)NC(N)=O (configuration not stated)	3.4	i	0.1	0.9	3.7	-2.1	x	x	x	x	x	x	x	x
Oc1ccccc1CN1CCN(C(O)(c2ccccc2)c2ccccc2)CC1	-2.5	i	-2.7	-5.8	5.9	0.1	x	x	x	x	x	x	x	x
CCC1=NN2C(=N)/C(=C\c3ccc(SCc4ccco4)o3)C(=O)N=C2S1	-20.0	+	21.9*	78.0*	22.1	48.1*	28.9*	43.2*	20.1	10.0	14.2	45.2	16.2*	17.2*	IDE inh confirm=9.8;HEK cytotox=3.1
NC1=NC(=Nc2cccc(S(N)(=O)=O)c2)c2ccccc21	-0.6	i	-1.0	3.3	-1.5	-1.6	x	x	x	x	x	x	x	x
Cc1ccc(-c2nc3c(c(=O)[nH]c(=O)n3CC(C)C)n2CC(C)C)cc1[N+](=O)[O-]	3.8	i	0.8	-0.1	-3.0	-2.8	x	x	x	x	x	x	x	x
COc1ccc(/C=C2\C(=O)NC(=S)N2C(=O)c2ccc(F)cc2)cc1	-6.0	+	37.4*	65.0*	72.5*	148.3*	155.7*	145.2*	+	12.4	+	x	-38.4*	-52.8	IDE inh confirm=58.6*;HEK cytotox=12.5
O=C(N/N=C/C=C/c1ccc([N+](=O)[O-])cc1)c1cccs1	-0.8	+	-7.6	56.4*	55.9*	43.8*	30.0*	45.8*	113.3*	45.0*	40.7*	x	58.7*	30.1*
C=CCn1c(CCC(=O)Nc2ccc(C)c(Cl)c2)nnc1SCC(=O)Nc1ccccc1C	-0.7	i	-0.9	3.8	2.5	-3.0	x	x	x	x	x	x	x	x
COc1cc(N=Nc2cccc(S(N)(=O)=O)c2)c2ccccc2c1N	2.1	+	10.0	46.1*	25.0	89.3*	44.0*	53.7*	x	x	x	82.2*	14.7	25.9*
CCc1ccc(N2CC(C(=O)OCC(=O)Nc3cc(C)on3)CC2=O)cc1 (configuration not stated)	1.7	i	-1.9	6.9	1.6	-1.2	x	x	x	x	x	x	x	x
N=C1/C(=C\c2ccc(-c3cccc(Cl)c3)o2)C(=O)N=C2SC=C(c3ccccc3)N12	-4.5	+	6.6	37.8*	18.8	59.6*	44.1*	56.1*	73.3*	33.5	48.8*	64.5*	10.0	23.4*
